Assays:
mouse TRPC5 = target: T1, mouse TRPC5 (Mus musculus, UniProt Q9QX29); assay: Syncropatch automated patch clamp, inhibition of riluzole-induced TRPC5 currents; type: cell-based; conditions: for TRPC5 activity (in words) / IC50: Syncropatch; for IC50: TRPC5 IC50, riluzole (30 μM)-induced TRPC5 current
T1 sequence (Q9QX29 1-975): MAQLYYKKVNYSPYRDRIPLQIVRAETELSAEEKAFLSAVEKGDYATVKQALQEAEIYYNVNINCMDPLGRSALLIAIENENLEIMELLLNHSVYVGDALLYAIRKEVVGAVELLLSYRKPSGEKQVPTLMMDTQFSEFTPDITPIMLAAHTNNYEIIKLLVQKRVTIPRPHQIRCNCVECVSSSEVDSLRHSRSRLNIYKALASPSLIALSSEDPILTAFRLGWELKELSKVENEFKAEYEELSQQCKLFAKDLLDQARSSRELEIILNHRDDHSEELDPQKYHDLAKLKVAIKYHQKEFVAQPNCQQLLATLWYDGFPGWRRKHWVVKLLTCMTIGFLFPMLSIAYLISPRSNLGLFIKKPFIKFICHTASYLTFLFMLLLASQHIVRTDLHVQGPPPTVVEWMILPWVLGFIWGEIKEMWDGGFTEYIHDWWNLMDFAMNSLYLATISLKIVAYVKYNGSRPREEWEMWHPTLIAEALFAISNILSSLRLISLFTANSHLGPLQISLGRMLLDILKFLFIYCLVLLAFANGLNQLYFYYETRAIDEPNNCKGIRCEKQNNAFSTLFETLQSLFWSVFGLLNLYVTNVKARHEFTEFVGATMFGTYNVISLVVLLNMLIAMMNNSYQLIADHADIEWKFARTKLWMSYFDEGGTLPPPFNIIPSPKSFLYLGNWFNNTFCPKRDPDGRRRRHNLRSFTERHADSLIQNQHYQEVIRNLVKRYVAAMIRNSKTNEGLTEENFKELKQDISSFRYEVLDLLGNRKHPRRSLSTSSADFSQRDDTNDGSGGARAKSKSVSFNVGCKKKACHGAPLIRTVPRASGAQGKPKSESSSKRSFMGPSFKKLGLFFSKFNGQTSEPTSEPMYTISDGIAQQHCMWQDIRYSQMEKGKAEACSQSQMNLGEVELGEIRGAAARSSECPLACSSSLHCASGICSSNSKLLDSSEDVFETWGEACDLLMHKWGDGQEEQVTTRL
Method in brief: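 Doxycycline-induced (0.5–1 μg/mL, 3 days) Flp-In T-REx-293 cells stably expressing mouse TRPC5, used in automated patch clamp. 200 ms ramps from −100 to +100 mV every 5–10 s. 30 μM riluzole activates currents and stays present with compound. Only cells with doubly-rectifying currents kept. % inhibition compares 3 ramps after vs before compound, normalized to a reference inhibitor at 3 μM. IC50 from three-parameter fit.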

[1] = Human liver microsome stability; type: in vitro ADME; conditions: liver microsomes
[2] = Mouse liver microsome stability; type: in vitro ADME; conditions: liver microsomes
[3] = Human plasma protein binding; type: in vitro ADME
[4] = Mouse plasma protein binding; type: in vitro ADME
In vivo rat cassette PK = conditions: for Brain / Plasma: Rat cassette (0.25 mpk); for Brain: brain level for Kp; for Plasma: plasma level for Kp; for Kp / C0 / MRT inf / Vd / clearance / half-life / AUC: rat, intravenous; for Kp: brain/plasma, 0.25 mpk; for C0 / MRT inf / Vd / clearance / half-life: in vivo; for C0 / MRT inf / Vd / clearance / half-life / AUC: 0.25 mg/kg; for AUC: plasma

Compound: CN1CCC(N2CCN(c3nc4ccccc4n3Cc3ccccc3)CC2)CC1 [7 h, 1‐Benzyl‐2‐(4‐(1‐methylpiperidin‐4‐yl)piperazin‐1‐yl)‐1H‐benzo[d]imidazole]
- TRPC5 activity (in words) (mouse TRPC5): not productive

Compound: COc1ccc2c(c1)nc(N1CCCC1)n2Cc1ccccc1 [14 h, 1‐Benzyl‐5‐methoxy‐2‐(pyrrolidin‐1‐yl)‐1H‐benzo[d]imidazole]
- IC50 (mouse TRPC5): 1150 ± 330 nM

Compound: C[C@@H]1CCCN1c1nc2ccccc2n1Cc1ccc(Cl)cc1 [16 e, (R)‐1‐(4‐Chlorobenzyl)‐2‐(2‐methylpyrrolidin‐1‐yl)‐1H‐benzo[d]imidazole]
- IC50 (mouse TRPC5): 2890 ± 700 nM

Compound: COc1ccc(Cn2c(N3CCCC3)nc3ccccc32)cc1F [9 g, 1‐(3‐Fluoro‐4‐methoxybenzyl)‐2‐(pyrrolidin‐1‐yl)‐1H‐benzo[d]imidazole]
- IC50 (mouse TRPC5): 1780 ± 430 nM

Compound: Cc1cccc(Cn2c(N3CCCC3)nc3ccccc32)c1 [9 l, 1‐(3‐Methylbenzyl)‐2‐(pyrrolidin‐1‐yl)‐1H‐benzo[d]imidazole]
- IC50 (mouse TRPC5): 1900 nM

Compound: O=S(=O)(c1ccccc1)n1c(N2CCCC2)nc2ccccc21 [9 v, 1‐(Phenylsulfonyl)‐2‐(pyrrolidin‐1‐yl)‐1H‐benzo[d]imidazole]
- TRPC5 activity (in words) (mouse TRPC5): inactive

Compound: O=S1(=O)CCN(c2nc3ccccc3n2Cc2ccc(Cl)cc2)CC1 [16 c, 4‐(1‐(4‐Chlorobenzyl)‐1H‐benzo[d]imidazol‐2‐yl)thiomorpholine‐1,1‐dioxide]
- TRPC5 activity (in words) (mouse TRPC5): not active

Compound: Cc1cc2nc(N3CCCC3)n(Cc3ccccc3)c2cc1C [14 b, 1‐Benzyl‐5,6‐dimethyl‐2‐(pyrrolidin‐1‐yl)‐1H‐benzo[d]imidazole]
- TRPC5 activity (in words) (mouse TRPC5): moderate activity
- IC50 (mouse TRPC5): 12300 nM

Compound: O=c1[nH]ncc(-c2ccc3c(c2)nc(N2CCCC2)n3Cc2ccccc2)c1Cl [14 n, 5‐(1‐Benzyl‐2‐(pyrrolidin‐1‐yl)‐1H‐benzo[d]imidazol‐5‐yl)‐4‐chloropyridazin‐3(2H)‐one]
- TRPC5 activity (in words) (mouse TRPC5): not as active as 1
- IC50 (mouse TRPC5): 7550 ± 2520 nM

Compound: COc1ccc(Cn2c(N3CCCC3)nc3ccccc32)cc1 [9 f, 1‐(4‐Methoxybenzyl)‐2‐(pyrrolidin‐1‐yl)‐1H‐benzo[d]imidazole]
- IC50 (mouse TRPC5): 1150 ± 250 nM

Compound: Fc1ccccc1Cn1c(N2CCCC2)nc2ccccc21 [9 a, 1‐(2‐Fluorobenzyl)‐2‐(pyrrolidin‐1‐yl)‐1H‐benzo[d]imidazole]
- IC50 (mouse TRPC5): 2690 nM

Compound: c1ccc(Cn2c(CCN3CCCC3)nc3ccccc32)cc1 [7 j, 1‐Benzyl‐2‐(2‐(pyrrolidin‐1‐yl)ethyl)‐1H‐benzo[d]imidazole]
- TRPC5 activity (in words) (mouse TRPC5): moderate activity

Compound: N#Cc1cc(Cn2c(N3CCCC3)nc3ccccc32)ccc1F [9 o, 2‐Fluoro‐5‐((2‐(pyrrolidin‐1‐yl)‐1H‐benzo[d]imidazol‐1‐yl)methyl)benzonitrile]
- IC50 (mouse TRPC5): 540 ± 230 nM
- CLint scaled [1]: 38.1 mL/min/kg
- hCLHEP [1]: 13.2 mL/min/kg
- CLint scaled [2]: 370 mL/min/kg
- mCLHEP [2]: 72.5 mL/min/kg
- fraction unbound [3]: 0.068
- fraction unbound [4]: 0.053
- Brain (In vivo rat cassette PK): 41.8
- Plasma (In vivo rat cassette PK): 69.7
- Kp (In vivo rat cassette PK): 0.6
- C0 (In vivo rat cassette PK): 221 ng/mL
- MRT inf (In vivo rat cassette PK): 38.5 min
- Vd (In vivo rat cassette PK): 1.8 L/kg
- clearance (In vivo rat cassette PK): 61.3 mL/min/kg
- half-life (In vivo rat cassette PK): 38.4 min
- AUC (In vivo rat cassette PK): 262 ng·h/mL

Compound: Fc1cccc(Cn2c(N3CCCC3)nc3ccccc32)c1 [9 b, 1‐(3‐Fluorobenzyl)‐2‐(pyrrolidin‐1‐yl)‐1H‐benzo[d]imidazole]
- IC50 (mouse TRPC5): 1490 ± 310 nM

Compound: Fc1cc(Cl)ccc1Cn1c(N2CCCC2)nc2ccccc21 [9 n, 1‐(4‐Chloro‐2‐fluorobenzyl)‐2‐(pyrrolidin‐1‐yl)‐1H‐benzo[d]imidazole]
- IC50 (mouse TRPC5): 840 ± 230 nM
- CLint scaled [1]: 239 mL/min/kg
- hCLHEP [1]: 18.5 mL/min/kg
- CLint scaled [2]: 3200 mL/min/kg
- mCLHEP [2]: 87.6 mL/min/kg
- fraction unbound [3]: 0.01
- fraction unbound [4]: 0.0217

Compound: CCCNc1nc2ccccc2n1Cc1ccccc1 [7 f, 1‐Benzyl‐N‐propyl‐1H‐benzo[d]imidazol‐2‐amine]
- IC50 (mouse TRPC5): 720 ± 210 nM
- CLint scaled [1]: 103 mL/min/kg
- hCLHEP [1]: 16.8 mL/min/kg
- CLint scaled [2]: 796 mL/min/kg
- mCLHEP [2]: 80.9 mL/min/kg
- fraction unbound [3]: 0.041
- fraction unbound [4]: 0.108

Compound: O=C(c1ccccc1)n1c(N2CCCC2)nc2ccccc21 [9 u, Phenyl(2‐(pyrrolidin‐1‐yl)‐1H‐benzo[d]imidazol‐1‐yl)methanone]
- TRPC5 activity (in words) (mouse TRPC5): inactive

Compound: CC1CCN(c2nc3ccccc3n2Cc2ccc(Cl)cc2)CC1 [16 b, 1‐(4‐Chlorobenzyl)‐2‐(4‐methylpiperidin‐1‐yl)‐1H‐benzo[d]imidazole]
- TRPC5 activity (in words) (mouse TRPC5): not active

Compound: Clc1ccc(Cn2c(N3CCCC3)nc3ccccc32)cn1 [9 t, 1‐((6‐Chloropyridin‐3‐yl)methyl)‐2‐(pyrrolidin‐1‐yl)‐1H‐benzo[d]imidazole]
- IC50 (mouse TRPC5): 3110 ± 940 nM
- inhibition at 3 µM (mouse TRPC5; read-out: % Inhibition @ 3 μM): 127%

Compound: CC1CCCCN1c1nc2ccccc2n1Cc1ccc(Cl)cc1 (stereo not shown) [16 a, 1‐(4‐Chlorobenzyl)‐2‐(2‐methylpiperidin‐1‐yl)‐1H‐benzo[d]imidazole]
- TRPC5 activity (in words) (mouse TRPC5): not active

Compound: Fc1ccc(Cn2c(N3CCCC3)nc3ccccc32)cc1 [9 c, 1‐(4‐Fluorobenzyl)‐2‐(pyrrolidin‐1‐yl)‐1H‐benzo[d]imidazole]
- IC50 (mouse TRPC5): 590 ± 140 nM

Compound: Clc1cccc(Cn2c(N3CCCC3)nc3ccccc32)c1 [9 d, 1‐(3‐Chlorobenzyl)‐2‐(pyrrolidin‐1‐yl)‐1H‐benzo[d]imidazole]
- IC50 (mouse TRPC5): 720 ± 210 nM

Compound: Clc1ccc(Cn2c(N3CCCC3)nc3ccccc32)cc1 [9 e, 1‐(4‐Chlorobenzyl)‐2‐(pyrrolidin‐1‐yl)‐1H‐benzo[d]imidazole]
- IC50 (mouse TRPC5): 440 ± 140 nM
- CLint scaled [1]: 278 mL/min/kg
- hCLHEP [1]: 18.7 mL/min/kg
- CLint scaled [2]: 4260 mL/min/kg
- mCLHEP [2]: 88.2 mL/min/kg
- fraction unbound [3]: 0.013
- fraction unbound [4]: 0.013

Compound: Cc1ccc(Cn2c(N3CCCC3)nc3ccccc32)cc1 [9 k, 1‐(4‐Methylbenzyl)‐2‐(pyrrolidin‐1‐yl)‐1H‐benzo[d]imidazole]
- IC50 (mouse TRPC5): 902 ± 340 nM

Compound: c1ccc(Cn2c(N3CCCC3)nc3ccccc32)cc1 [7 c, 1‐Benzyl‐2‐(pyrrolidin‐1‐yl)‐1H‐benzo[d]imidazole]
- IC50 (mouse TRPC5): 4300 ± 1630 nM
- CLint scaled [1]: 164 mL/min/kg
- hCLHEP [1]: 17.9 mL/min/kg
- CLint scaled [2]: 530 mL/min/kg
- mCLHEP [2]: 77.0 mL/min/kg
- fraction unbound [3]: 0.044
- fraction unbound [4]: 0.036

Compound: CCCNc1nc2ccccc2n1Cc1ccc(Cl)cc1 [16 f, 1‐(4‐Chlorobenzyl)‐N‐propyl‐1H‐benzo[d]imidazol‐2‐amine]
- IC50 (mouse TRPC5): 68 ± 106 nM
- CLint scaled [1]: 127 mL/min/kg
- hCLHEP [1]: 17.4 mL/min/kg
- CLint scaled [2]: 867 mL/min/kg
- mCLHEP [2]: 81.6 mL/min/kg
- fraction unbound [3]: 0.014
- fraction unbound [4]: 0.036
- Brain (In vivo rat cassette PK): 163
- Plasma (In vivo rat cassette PK): 77.5
- Kp (In vivo rat cassette PK): 2.1
- C0 (In vivo rat cassette PK): 140 ng/mL
- MRT inf (In vivo rat cassette PK): 37.9 min
- Vd (In vivo rat cassette PK): 2.3 L/kg
- clearance (In vivo rat cassette PK): 57.8 mL/min/kg
- half-life (In vivo rat cassette PK): 43.3 min
- AUC (In vivo rat cassette PK): 291 ng·h/mL

Compound: CC(C)CCNc1nc2ccccc2n1Cc1ccccc1 [7 g, 1‐Benzyl‐N‐isopentyl‐1H‐benzo[d]imidazol‐2‐amine]
- IC50 (mouse TRPC5): 1300 ± 310 nM

Compound: c1ccc(Cn2c(N3CCC4(CC3)CNC4)nc3ccccc32)cc1 [7 i, 7‐(1‐Benzyl‐1H‐benzo[d]imidazol‐2‐yl)‐2,7‐diazaspiro[3.5]nonane]
- TRPC5 activity (in words) (mouse TRPC5): not productive

From paper PMC9308755 (Chemmedchem, 2022)
